Assay outcomes from PubChem.
G6PDH counter = inhibits Leuconostoc G6PDH, flagging false hits in G6PDH-based assays; Purified L. mesenteroides G6PDH, diaphorase/resazurin coupled fluorescence, 45 min; inhibition, % at 5 µM; 200,000 tested, 0.12% active; in the data active = inhibition above about 50%
HKDC1 inh = HKDC1 (human) hexokinase inhibition | recombinant HKDC1, G6PDH/diaphorase resazurin coupled fluorescence | 340,000 tested, 0.16% active | Q2TB90 | inhibition, % at 20 µM;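 active = inhibition above about 35% when tested at 20 µM, limit read from the data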;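 note: plate controls were DMSO wells with enzyme for no effect and DMSO wells lacking enzyme for full effect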
Target sequence (Q2TB90 whole entry, looked up): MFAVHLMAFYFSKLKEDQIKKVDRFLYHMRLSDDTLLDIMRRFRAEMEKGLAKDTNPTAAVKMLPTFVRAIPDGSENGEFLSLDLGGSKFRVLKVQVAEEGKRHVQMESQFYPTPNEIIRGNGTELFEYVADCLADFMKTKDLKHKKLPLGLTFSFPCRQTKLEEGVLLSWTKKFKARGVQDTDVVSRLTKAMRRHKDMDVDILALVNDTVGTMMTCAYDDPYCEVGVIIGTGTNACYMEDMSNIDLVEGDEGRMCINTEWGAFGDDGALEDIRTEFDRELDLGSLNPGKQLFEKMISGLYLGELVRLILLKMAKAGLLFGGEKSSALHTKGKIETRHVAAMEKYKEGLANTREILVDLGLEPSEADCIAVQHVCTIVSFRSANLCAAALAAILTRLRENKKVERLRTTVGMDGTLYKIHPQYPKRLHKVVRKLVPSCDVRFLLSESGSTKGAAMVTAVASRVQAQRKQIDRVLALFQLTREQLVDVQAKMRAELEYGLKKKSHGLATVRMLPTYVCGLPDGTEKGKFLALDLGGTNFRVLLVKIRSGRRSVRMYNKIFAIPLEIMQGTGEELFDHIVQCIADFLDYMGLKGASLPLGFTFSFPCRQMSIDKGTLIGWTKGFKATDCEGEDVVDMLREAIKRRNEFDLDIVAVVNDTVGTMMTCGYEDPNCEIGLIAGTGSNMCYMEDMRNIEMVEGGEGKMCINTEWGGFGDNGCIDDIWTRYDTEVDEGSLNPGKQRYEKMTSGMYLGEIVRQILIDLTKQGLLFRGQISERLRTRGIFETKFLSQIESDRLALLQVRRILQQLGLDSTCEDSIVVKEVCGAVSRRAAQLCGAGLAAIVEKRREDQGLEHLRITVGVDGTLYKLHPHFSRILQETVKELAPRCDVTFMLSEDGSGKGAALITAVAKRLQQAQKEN
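Test system: recombinant HKDC1 (HK5) hexokinase enzyme, produced in-house; Amount: enzyme 5 µg/mL final; Buffer or medium: Tris pH 8.0 buffer with MgCl2, Tween-20, BSA, BME; Reagent: glucose and ATP substrates; Doses: 20 µM test compound, 1% DMSO; Incubation: 90 min reaction incubation at room temperature, dark; Detection: resorufin fluorescence at 613 nm.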
PfGluPho inh = PfG6PD (Plasmodium falciparum) enzyme inhibition. PfGluPho enzyme, NADPH resazurin-diaphorase fluorescence. inhibition, % at 20 µM. 350,000 tested, 0.78% active;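 active = inhibition reaching at least a set limit at 20 µM in the primary screen, cut at about 59% in these data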;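 note: 0% = DMSO wells with substrate and 100% = DMSO wells lacking glucose-6-phosphate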
Diaphorase inh = diaphorase inhibition or chemical oxidation counter-screen. diaphorase resazurin-to-resorufin fluorescence, NADH, 16 min; bacterial (C. kluyveri) enzyme, not human. inhibition, % at 20 µM. 190,000 tested, 0.69% active. AID 1217;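 active = primary screen inhibition at 20 µM above a set limit, cut at about 50% in these data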;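 note: plate controls were DMSO with full reaction for no effect and wells lacking NADH for full effect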
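Detection: fluorescence of resorufin formed from resazurin, Ex 544/Em 590 nm; test system: Clostridium kluyveri diaphorase enzyme; amount: 0.14 U/mL diaphorase, enzyme working solution; times: 16-min room-temperature incubation before reading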
TbHK1 inh = blocks Trypanosoma brucei hexokinase 1 activity. recombinant TbHK1, G6PDH-coupled NADH A340. inhibition, % at 10 µM. 220,000 tested, 0.11% active. AID 1430;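 active = inhibition of 50% or more in the single-dose primary screen; inactive = inhibition below 50%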
PfG6PD confirm = confirmation of Plasmodium falciparum G6PD inhibitors. shares compounds with PfGluPho inh. recombinant PfGluPho, NADPH-diaphorase-resazurin fluorescence. inhibition, % at 20 µM. 2,400 tested, 34% active. AID 504753;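 active = inhibition of at least 50% at 20 µM in any single replicate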;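 note: 0% = DMSO with substrate and 100% = DMSO lacking glucose-6-phosphate substrate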
Diaph ctr 10uM = counter-screen for P. falciparum G6PD inhibitors: diaphorase inhibitors, oxidizers | inhibition, % at 20 µM | shares compounds with PfGluPho inh | diaphorase-coupled resazurin reduction, fluorescence, NADPH 10 uM | 820 tested, 39% active;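 active = average inhibition reaching 50% or more with the compound at 20 µM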;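 note: resorufin red fluorescence formed as diaphorase reduces resazurin using NADPH; 0% = DMSO with enzyme and 100% = DMSO without enzyme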
Diaph ctr 30uM = inhibits diaphorase or oxidizes, flagging false PfG6PD hits; inhibition, % at 20 µM; 820 tested, 29% active; shares compounds with PfGluPho inh; Diaphorase/resazurin coupled assay, resorufin fluorescence, 30 uM NADPH; AID 504863;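 active = inhibition averaging 50% or more, tested at 20 µM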;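 note: 0% = DMSO with enzyme and 100% = DMSO wells lacking diaphorase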
* hit, by the source's call; x = no result shown. Hits are enriched below; roughly 1.2% of the tested compounds scored in any of these assays.

SMILES | G6PDH counter | HKDC1 inh | PfGluPho inh | Diaphorase inh | TbHK1 inh | PfG6PD confirm | others
O=C(COc1ccccc1F)OCC(=O)c1ccc([N+](=O)[O-])cc1 | x | -5.0 | 88.1* | x | x | 51.9* | Diaph ctr 10uM=19.1;Diaph ctr 30uM=-1.4
CCn1c(SCC(=O)c2cc(C)n(C)c2C)nnc1-c1ccccc1 | -4.9 | -6.0 | 28.0 | 7.1 | -12.9 | x
COc1ccc(C=C2C(=O)OC(C)(C)OC2=O)cc1OC | x | -1.0 | -13.0 | x | -12.8 | x
O=C(NC(=S)Nc1ccc(-c2ccc(CO)o2)cc1)c1cccs1 | -2.8 | 4.0 | 80.9* | 21.0 | 5.5 | 4.7
O=C(O)c1ccc(N2CC3CC(C2)c2cccc(=O)n2C3)c(NC(=S)Nc2ccc(Cl)cc2Cl)c1 (stereo not drawn) | -4.2 | -11.0 | 59.1* | 6.9 | 4.3 | 27.1
Nc1c(C(=O)Nc2ccc(F)cc2)sc(=S)n1-c1ccccc1F | 13.1 | -9.9 | 98.8* | 9.0 | -4.8 | 55.9* | Diaph ctr 10uM=12.8;Diaph ctr 30uM=7.2
Cc1cccc(NC(=O)c2ccc(N3CCOCC3)c([N+](=O)[O-])c2)n1 | -2.7 | 2.2 | 69.6* | 4.3 | -4.4 | 19.2
CC(=O)C(Sc1ncnc2c1nnn2-c1ccc(F)cc1)C(=O)N(C)C (stereo not drawn) | 5.0 | -5.9 | 61.9* | 12.6 | -1.9 | 19.1
COc1ccccc1NC(=O)c1cnc(SC)nc1 | x | -4.0 | 1.5 | x | x | x
COc1ccc(N2C(=O)c3ccc(C(=O)Nc4ccccc4OC)cc3C2=O)cc1 | x | -5.5 | -6.8 | x | x | x
COc1ccccc1-n1c(SCC(=O)NCc2ccc3c(c2)OCO3)nc2cc([N+](=O)[O-])ccc21 | 5.4 | -9.1 | 95.2* | 47.2 | 2.0 | 48.2
COc1ccc2c(c1)CCc1cc(C(=O)N3CCN(c4ccc(N5CCOCC5)nn4)CC3)sc1-2 | -57.2 | 20.9 | 77.4* | 20.1 | -14.7 | 40.6
Cc1ccccc1OCC(=O)N/N=C/c1ccc(Sc2nc3ccccc3s2)o1 | -7.9 | 7.8 | 122.5* | 36.4 | -18.8 | 58.5* | Diaph ctr 10uM=43.6;Diaph ctr 30uM=43.5
CCN(C[C@H]1N[C@@](C)(C(=O)OC)[C@H]2C(=O)N(C)C(=O)[C@@H]12)C(=O)COC | x | -1.1 | -2.1 | x | x | x
CN(CC(=O)Nc1cccc(F)c1)C(=O)/C=C/c1ccc2ccccc2n1 | x | 2.2 | -0.6 | x | x | x
CC[C@@]1(C(=O)OC)N[C@H](CN(C)C(=O)COC)[C@@H]2C(=O)N(C)C(=O)[C@@H]21 | x | -4.0 | 5.1 | x | x | x
O=C(NC1CCN(Cc2ccccc2)CC1)c1cn(-c2ccccc2)nc1-c1cccnc1 | x | -2.5 | 2.8 | x | x | x
O=C(COc1cccc(F)c1)Nc1nc(-c2ccccn2)cs1 | x | x | 61.5* | x | x | 6.4
NC(=O)c1c(NC(=O)CCCn2cnc([N+](=O)[O-])n2)sc2c1CCCC2 | 10.2 | -12.5 | 75.8* | -7.1 | -4.4 | 42.3
COC(=O)c1c(C)nc2nonc2c1N | 13.0 | -0.8 | -4.1 | 0.6 | -3.6 | x
Cc1cc(-n2c(C)cc(C(=O)COc3ccc(F)c(F)c3)c2C)no1 | x | 7.2 | 60.6* | x | x | 9.1
C=CCn1c(SCC(=O)Nc2ccc(OC)cc2)nnc1-c1cnccn1 | x | -3.1 | 64.0* | x | x | 17.2
CCc1ccc(CNc2ccc(O)cc2)cc1 | 48.2 | 23.7 | 84.9* | 37.8 | -3.5 | 42.6
O=C1C=CC(=O)N1CCNc1ncc(C(F)(F)F)cc1Cl | 8.0 | -6.8 | 79.4* | 13.5 | 9.0 | 66.3* | Diaph ctr 10uM=-5.3;Diaph ctr 30uM=-11.4
O=S(=O)(Oc1ccccc1/C=N/n1cnnc1)c1ccccc1 | -1.1 | -4.8 | 96.4* | 20.4 | 2.7 | 80.9* | Diaph ctr 10uM=81.1*;Diaph ctr 30uM=63.1*
SMILES | G6PDH counter | HKDC1 inh | PfGluPho inh | Diaphorase inh | TbHK1 inh | PfG6PD confirm | others
Cc1cc([N+](=O)[O-])nn1CC(=O)Nc1sc2c(c1C(N)=O)CCCC2 | 0.9 | 5.1 | -0.9 | 16.7 | -6.0 | x
Cc1ccc(Cc2c(-c3ccc(Cl)cc3)nc3ccc(Cl)cn23)cc1 | x | x | 86.2* | x | x | 0.0
CC(=O)N1CCc2c(sc(NC(=O)c3ccc(S(=O)(=O)N(C)CC4CCCO4)cc3)c2C(N)=O)C1 (stereo not drawn) | x | x | 3.8 | x | x | x
COC(=O)CC1C(=O)NCCN1C(=O)CSc1nc2cc(Cl)ccc2o1 (stereo not drawn) | -3.9 | -9.9 | 1.5 | 2.1 | 1.3 | x
CSc1cc(-c2ccc(Cl)cc2)[nH]c(=O)c1C#N | -2.2 | 7.7 | -9.2 | 6.9 | -19.4 | x
Cc1ccc(CNc2ccc3c(c2)OCO3)cc1 | 23.8 | 5.7 | 40.0 | 31.4 | 6.1 | x
NC(=S)n1[nH]c(-c2ccc([N+](=O)[O-])cc2)c(N=Nc2ccc(O)cc2)c1=O | 5.6 | -3.8 | -2.5 | 20.2 | -13.2 | x
CC1(C(=O)N/N=C/c2ccccc2)CC1(Cl)Cl (stereo not drawn) | x | -6.6 | 31.1 | x | x | x
COc1ccc(CNC(=O)c2sc(=S)n(-c3ccccc3)c2N)cc1 | x | -6.4 | 60.7* | x | -9.4 | 41.3
C/C(=C/CCC(C)C1CCC2(C)C3CCC4C(C)(C)C(=O)CCC4(C)C3=CCC12C)C(=O)O (stereo not drawn) | x | x | x | x | 0.7 | x
COCC(=O)N/N=C/c1ccc(Sc2nc3ccccc3s2)o1 | 1.7 | 1.3 | 59.5* | 12.9 | -13.2 | 21.1
O=C(CCC(=O)OCC(=O)c1cccc([N+](=O)[O-])c1)Nc1cccc(Cl)c1Cl | 3.9 | -1.6 | 23.7 | 7.6 | -4.3 | x
Cn1c(=O)[nH]c(=O)c2c1nc(SCCN1CCCCC1)n2CCCc1ccccc1 | -0.7 | 0.0 | 76.8* | 11.8 | -0.7 | 62.7* | Diaph ctr 10uM=6.2;Diaph ctr 30uM=-5.2
CCNc1nc(NC(C)C)nc(NS(=O)(=O)c2ccc(N)cc2)n1 | 6.3 | -7.0 | -10.3 | 16.5 | -5.7 | x
CSCc1c(C(=O)OCC(=O)c2ccc[nH]2)oc2ccccc12 | x | 2.1 | 3.5 | x | x | x
CC(OC(=O)CSc1ccc([N+](=O)[O-])cc1)C(=O)NCc1ccccc1 (stereo not drawn) | x | 5.3 | 65.7* | x | x | -23.7
CC(C)=CCC/C(C)=C/C=N/NC(=O)c1ccccc1[N+](=O)[O-] | 3.0 | 4.8 | 66.8* | 7.9 | 2.3 | 26.0
CC(C)(CC(=O)O)CC(=O)NCc1c(Cl)cccc1Oc1ccccc1 | x | -2.2 | -17.5 | x | -6.1 | x
COCc1c(C(=O)N/N=C/c2cccc3ccccc23)nnn1-c1nonc1N | 0.2 | -13.8 | 14.4 | -9.3 | -11.7 | x
COc1ccc(NCC(=O)N/N=C/C2CCCCC2)cc1 | x | 15.9 | 69.3* | x | -6.5 | 13.2
Cc1ccc(-c2c(C(=O)N/N=C/c3ccoc3)nnn2-c2nonc2N)cc1 | x | -1.8 | 28.1 | x | x | x
Cc1nc2cc(NS(=O)(=O)c3cccc4cccnc34)ccc2s1 | x | -1.2 | 60.9* | x | x | 37.0
Cc1ccc(S(=O)(=O)Nc2ccc(Nc3ccccc3)cc2)cc1 | x | -1.4 | -3.9 | x | x | x
